Results pooled from the literature.
Compare with care: the assays were run in different laboratories.
Target: Membrane-associated tyrosine- and threonine-specific cdc2-inhibitory kinase (PKMYT1, Homo sapiens, UniProt Q99640)
Residues used in one study (Q99640 1-499): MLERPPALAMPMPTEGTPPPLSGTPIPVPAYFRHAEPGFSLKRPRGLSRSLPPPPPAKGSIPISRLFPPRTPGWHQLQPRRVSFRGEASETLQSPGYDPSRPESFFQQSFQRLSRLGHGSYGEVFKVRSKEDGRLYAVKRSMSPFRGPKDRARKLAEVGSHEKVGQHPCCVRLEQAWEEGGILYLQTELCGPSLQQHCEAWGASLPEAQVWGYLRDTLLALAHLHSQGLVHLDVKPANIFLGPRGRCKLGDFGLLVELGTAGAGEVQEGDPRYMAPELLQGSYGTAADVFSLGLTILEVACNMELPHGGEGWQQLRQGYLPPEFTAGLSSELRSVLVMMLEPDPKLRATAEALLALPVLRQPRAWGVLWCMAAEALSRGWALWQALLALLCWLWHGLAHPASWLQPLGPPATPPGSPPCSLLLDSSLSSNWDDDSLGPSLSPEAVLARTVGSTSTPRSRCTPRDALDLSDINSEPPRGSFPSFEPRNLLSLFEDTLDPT

| SMILES | test | conditions | remaining binding |
| --- | --- | --- | --- |
| COc1ncc2cc3ccccc3nc2c1C#N | cell-free assay, competition with immobilised ligand | 5 µM | 100% |
| NS(=O)(=O)c1cc(NC(=O)Cc2ccccc2)ccc1Oc1cccc(Cl)c1 | cell-free assay, competition with immobilised ligand | 1 µM | 96% |
| COc1cnc(Nc2cccc(S(N)(=O)=O)c2)nc1N1CCN(c2ccccc2)CC1 | binding, competition with immobilised ligand | 1 µM | 89% |
| O=C(Nc1cccnn1)N1CC(C/C=C/c2cncc(Oc3ccc(C(F)(F)F)cn3)n2)C1 | cell-free assay, competition with immobilised ligand | 1 µM | 100% |
| CN(C)c1nccc(-c2cnc3ncccn23)n1 | binding | 1 µM | 88% |
| CN1CCN(c2cnc3c(C4CCN(C(=O)c5ccc(OC(F)(F)F)cc5N)CC4)ncnc3c2)CC1 | cell-free assay, competition with immobilised ligand | 1 µM | 100% |
| CN(C)c1nccc(-c2cnn3ncccc23)n1 | binding | 1 µM | 100% |
| O=C(c1ccc(Nc2ncc(Cl)c(-c3ccc(Cl)s3)n2)cc1)N1CCC(N2CCCC2)CC1 | binding, competition with immobilised ligand | 1 µM | 100% |
| O=C(Nc1c[nH]nc1C(=O)NC1CCNCC1)c1cc(F)cc(F)c1 | binding, competition with immobilised ligand | 1 µM | 83% |
| CN(C)c1ncc(F)c(-c2cnn3ncccc23)n1 | binding | 1 µM | 97% |
| Cn1nc(C(F)(F)F)cc1-c1cnc(N2CCc3cc(S(=O)(=O)Nc4c(F)cc(Cl)cc4F)cc(N4CCCC4=O)c32)nc1 | cell-free assay, competition with immobilised ligand | 1 µM | 93% |
| O=C(NCCCN1CCOCC1)c1ccc(Nc2nccc(-c3cc4ccccc4s3)n2)cc1 | binding, competition with immobilised ligand | 1 µM | 84% |
| CC(=O)c1c(NS(C)(=O)=O)c2cc(-c3ccc(Cl)cc3)c(-c3ccc(Cl)cc3Cl)nc2n(C)c1=O | cell-free assay, competition with immobilised ligand | 1 µM | 99% |
| FC(F)(F)Oc1cccc(-c2cnc3ccc(-c4ccncc4)nn23)c1 | cell-free assay, competition with immobilised ligand | 5 µM | 67% |
| COc1ccnn2ncc(-c3ccnc(N(C)C)n3)c12 | binding | 1 µM | 100% |
| O=C(Nc1ccc(Oc2ccc(F)cc2)cc1)N1CCc2ncccc2[C@H]1c1ccc(F)cc1 | cell-free assay, competition with immobilised ligand | 1 µM | 63% |
| N[C@@H]1CCN(c2nccc(-c3cnn4ncccc34)n2)C1 | binding | 1 µM | 100% |
| Cc1cnc(Nc2ccc(C(=O)N3CCC(N4CCCC4)CC3)cc2)nc1-c1cc2ccccc2s1 | binding, competition with immobilised ligand | 1 µM | 80% |
| CN(CCCC(F)(F)F)c1nccc(-c2cnn3ncccc23)n1 | binding | 1 µM | 93% |
| c1cncc(-c2cccc(Nc3nccc(NC4CCCCC4)n3)c2)c1 | binding, competition with immobilised ligand | 10 µM | 96% |
